Values after ≈ are worked out from the molar mass of the structure shown.
What was measured:
[1] = target: Adenosine receptor A2a (Rattus norvegicus) (UniProt P30543); test: Displacement of [3H]MSX-2 from adenosine A2A receptor in rat brain striatal membranes at 1 uM relative to control; type: cell membranes; settings: Striatum, Membrane
[2] = target: T1, Adenosine receptor A2b (Homo sapiens) (UniProt P29275); test: Displacement of [3H]PSB-603 from human adenosine A2B receptor expressed in CHO cell membranes at 1 uM relative to control
T1 sequence (whole entry): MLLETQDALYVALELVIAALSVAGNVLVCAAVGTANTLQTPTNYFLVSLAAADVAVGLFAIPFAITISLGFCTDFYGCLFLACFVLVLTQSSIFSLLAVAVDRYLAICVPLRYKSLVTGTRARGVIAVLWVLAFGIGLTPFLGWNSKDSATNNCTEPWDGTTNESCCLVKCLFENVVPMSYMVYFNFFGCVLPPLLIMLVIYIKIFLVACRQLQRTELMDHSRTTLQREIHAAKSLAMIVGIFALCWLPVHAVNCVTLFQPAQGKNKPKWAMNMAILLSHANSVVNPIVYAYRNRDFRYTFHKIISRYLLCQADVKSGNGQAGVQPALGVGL

Adenosine receptor A1 = target: T2, Adenosine receptor A1 (Rattus norvegicus, UniProt P25099); test: Displacement of [3H]CCPA from adenosine A1 receptor in rat brain cortical membranes; type: cell membranes
T2 sequence (P25099 whole entry): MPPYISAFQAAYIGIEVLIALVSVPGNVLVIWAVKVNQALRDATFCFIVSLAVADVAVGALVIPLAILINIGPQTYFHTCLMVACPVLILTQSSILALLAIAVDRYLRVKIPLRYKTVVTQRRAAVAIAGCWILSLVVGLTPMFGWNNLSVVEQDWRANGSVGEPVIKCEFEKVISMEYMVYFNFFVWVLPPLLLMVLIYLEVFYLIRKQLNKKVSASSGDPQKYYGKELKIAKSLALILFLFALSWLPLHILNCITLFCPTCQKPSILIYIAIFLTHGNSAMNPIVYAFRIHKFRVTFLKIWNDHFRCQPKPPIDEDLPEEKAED
In short: (§1)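 Membrane radioligand binding: A1 in rat brain cortical membranes and A2A in rat brain striatal membranes, with human A1 and A2A in recombinant CHO cell membranes. Radioligands are [3H]CCPA for A1 and [3H]MSX-2 for A2A. Full concentration-inhibition curves use six to ten concentrations spanning three orders of magnitude, with at least three independent experiments.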

[3] = target: T3, Adenosine receptor A1 (Rattus norvegicus) (UniProt P25099); test: Displacement of [3H]CCPA from adenosine A1 receptor in rat brain cortical membranes at 1 uM relative to control; type: cell membranes
T3 sequence (whole entry): T2 sequence (P25099 whole entry)

Adenosine receptor A3 = target: T4, Adenosine receptor A3 (Homo sapiens, UniProt P0DMS8); test: Displacement of [3H]PSB-11 from human adenosine A3 receptor expressed in CHO cell membranes
T4 sequence (P0DMS8 whole entry): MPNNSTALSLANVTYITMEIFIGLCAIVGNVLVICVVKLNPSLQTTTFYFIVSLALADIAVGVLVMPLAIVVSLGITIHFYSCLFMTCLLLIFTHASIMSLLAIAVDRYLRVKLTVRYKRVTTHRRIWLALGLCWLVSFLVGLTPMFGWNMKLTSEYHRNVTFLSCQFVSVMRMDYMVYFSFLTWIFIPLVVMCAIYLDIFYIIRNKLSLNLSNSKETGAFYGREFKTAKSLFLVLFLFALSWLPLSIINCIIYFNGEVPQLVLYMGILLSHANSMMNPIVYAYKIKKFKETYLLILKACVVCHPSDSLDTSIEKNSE
In short: (§2)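 Membranes from CHO cells recombinantly expressing human A2B or A3 receptor. Radioligands are [3H]PSB-603 for A2B and [3H]PSB-11 for A3. Competition curves use six to ten test-compound concentrations spanning three orders of magnitude, with at least three independent experiments.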

Adenosine receptor A2a = Adenosine receptor A2a (Rattus norvegicus, UniProt P30543); test: Displacement of [3H]MSX-2 from adenosine A2A receptor in rat brain striatal membranes; type: cell membranes, Striatum, Membrane; in short: as §1
Adenosine receptor A2a, sequence (P30543 whole entry): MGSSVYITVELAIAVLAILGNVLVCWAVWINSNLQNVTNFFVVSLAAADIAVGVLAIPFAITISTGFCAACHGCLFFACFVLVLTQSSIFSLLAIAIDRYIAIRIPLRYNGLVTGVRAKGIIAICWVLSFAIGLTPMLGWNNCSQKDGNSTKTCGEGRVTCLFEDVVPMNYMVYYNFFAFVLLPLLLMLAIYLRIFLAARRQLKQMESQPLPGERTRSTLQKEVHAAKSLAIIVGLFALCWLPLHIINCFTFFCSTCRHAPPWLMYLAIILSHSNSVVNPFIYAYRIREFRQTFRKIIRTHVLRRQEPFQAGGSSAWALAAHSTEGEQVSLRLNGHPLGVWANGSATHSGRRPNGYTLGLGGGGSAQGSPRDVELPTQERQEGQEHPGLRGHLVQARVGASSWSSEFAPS

Adenosine receptor A2b [4] = target: T5, Adenosine receptor A2b (Homo sapiens, UniProt P29275); test: […] from human adenosine A2B receptor expressed in CHO cell membranes; settings: in the assay text read “[3H]PSB-603” for “[3H]PSB-602”; in short: as §2
T5 sequence (P29275 whole entry): T1 sequence (whole entry)

[5] = (§3) Drug level in rat liver microsomes treated with 2-(4-(2-(1,3-Dibutyl-2,4-dioxo-1,2,3,4,7,8-hexahydropyrimido[2,1-f]purin-9(6H)-yl)ethyl)phenoxy)-N-(3-(diethylamino)propyl)-acetamide at 50 uM preincubated for 5 mins followed by addition of NADPH regenerating system and measured after 120 mins by UPLC/MS analysis; type: ADME, microsome; settings: 2 h
In short: (§4)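 Incubations use pooled human (adult male and female) or rat liver microsomes at 1 mg/ml in 0.1 M Tris-HCl pH 7.4 with compound at 50 μM. After 5 min preincubation at 37 °C, an NADPH regenerating system is added to start the reaction. Cold methanol stops it at 120 min; samples are centrifuged and the supernatant analysed by UPLC/MS.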

[6] = as §3, with “in human” for “in rat”; type: ADME, microsome; settings: 2 h; in short: as §4
[7] = Solubility of compound in water after over night incubation by UV spectroscopic method; type: physicochemical
In short: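 Compound (10 mg, basic form) is suspended in 2 mL water, boiled 5 min, left overnight at 20 °C and filtered. The filtrate is diluted 10–80-fold in MeOH and read by UV in 90% MeOH/H2O. Concentration comes from seven-point standard curves (10^-3 to 10^-1 mg/mL) by linear regression, multiplied by the dilution factor.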

Adenosine receptor A2b [8] = target: T5, Adenosine receptor A2b; test: Displacement of [3H]PSB-603 from human adenosine A2B receptor expressed in CHO cell membranes
[9] = target: T6, Adenosine receptor A3 (Homo sapiens) (UniProt P0DMS8); test: Displacement of [3H]PSB-11 from human adenosine A3 receptor expressed in CHO cell membranes at 1 uM relative to control
T6 sequence (whole entry): T4 sequence (P0DMS8 whole entry)

Adenosine receptor A2a (Rattus norvegicus), sequence (P30543 whole entry): as above

Row | SMILES | inhibition [1] [%] | inhibition [2] [%] | Ki (Adenosine receptor A1) [nM] | inhibition [3] [%] | Ki (Adenosine receptor A3) [nM] | Ki (Adenosine receptor A2a) [nM] | Ki (Adenosine receptor A2b [4]) [nM] | Drug metabolism [5] | Drug metabolism [6] | solubility [7] [µM] | Ki (Adenosine receptor A2b [8]) [nM] | inhibition [9] [%]
1 | CCCCn1c(=O)c2c(nc3n2CCCN3CCc2ccc(OCC(=O)NCCC(=O)O)cc2)n(CCCC)c1=O | – | – | – | – | – | – | – | Metabolite_Detected | Metabolite_Detected | – | – | –
2 | CCCCn1c(=O)c2c(nc3n2CCCN3CCc2ccc(OCC(=O)NCCN(CC)CC)cc2)n(CCCC)c1=O | – | – | 50.7 | – | 155 | 242 | – | – | – | 189 (≈ 113 µg/mL) | 113 | –
3 | CCCn1c(=O)c2c(nc3n2CCCN3CCc2ccc(OCC(=O)NCCCn3ccnc3)cc2)n(CCC)c1=O | – | – | 605 | – | 1000 | 637 | 862 | – | – | – | – | –
4 | CCCCn1c(=O)c2c(nc3n2CCCN3CCc2ccc(OCC(=O)NCCN3CCOCC3)cc2)n(CCCC)c1=O | – | – | 181 | – | > 1000 | 671 | 298 | – | – | – | – | 46
5 | CCCn1c(=O)c2c(nc3n2CCCN3CCc2ccc(OCC(=O)NCCCNC3CCCCC3)cc2)n(CCC)c1=O | – | – | 145 | – | 458 | 335 | – | – | – | – | 306 | –
6 | CCCn1c(=O)c2c(nc3n2CCCN3CCc2ccc(OCC(=O)NCCN3CCCC3)cc2)n(CCC)c1=O | – | – | 113 | – | 509 | 551 | – | – | – | – | 193 | –
7 | CCCn1c(=O)c2c(nc3n2CCCN3CCc2ccc(OCC(=O)NCCN3CCOCC3)cc2)n(CCC)c1=O | – | – | 509 | – | > 1000 | 1120 | 911 | – | – | – | – | 21
8 | CCCCn1c(=O)c2c(nc3n2CCCN3CCc2ccc(OCC(=O)NCCc3ccccn3)cc2)n(CCCC)c1=O | – | 39 | 382 | – | > 1000 | 1070 | > 1000 | – | – | – | – | 44
9 | CCCCn1c(=O)c2c(nc3n2CCCN3CCc2ccc(OCC(=O)NCc3ccc(F)cc3)cc2)n(CCCC)c1=O | 32 | 43 | 1010 | – | > 1000 | > 10000 | > 1000 | – | – | – | – | 40
10 | CCCCn1c(=O)c2c(nc3n2CCCN3CCc2ccc(OCC(=O)NCCCNC3CCCCC3)cc2)n(CCCC)c1=O | – | – | 118 | – | 353 | 1250 | 215 | – | – | – | – | –

Results, then the compound that gave them:

Row | inhibition [1] [%] | inhibition [2] [%] | Ki (Adenosine receptor A1) [nM] | inhibition [3] [%] | Ki (Adenosine receptor A3) [nM] | Ki (Adenosine receptor A2a) [nM] | Ki (Adenosine receptor A2b [4]) [nM] | Drug metabolism [5] | Drug metabolism [6] | solubility [7] [µM] | Ki (Adenosine receptor A2b [8]) [nM] | inhibition [9] [%] | SMILES
11 | 24 | -4 | > 10000 | 18 | 1090 | > 10000 | > 1000 | – | – | – | – | – | CCCn1c(=O)c2c(nc3n2CCCN3CCc2ccc(OCC(=O)NCc3ccc(Cl)cc3)cc2)n(CCC)c1=O
12 | – | 41 | 1590 | – | > 1000 | 1630 | > 1000 | – | – | – | – | 41 | CCCCn1c(=O)c2c(nc3n2CCCN3CCc2ccc(OCC(=O)NCc3cccc(OC)c3)cc2)n(CCCC)c1=O
13 | 37 | 39 | > 10000 | 22 | > 1000 | > 10000 | > 1000 | – | – | – | – | 28 | CCCn1c(=O)c2c(nc3n2CCCN3CCc2ccc(OCC(=O)NCc3cccc(OC)c3)cc2)n(CCC)c1=O
14 | – | – | 320 | – | 602 | 1290 | 578 | – | – | – | – | – | CCCCn1c(=O)c2c(nc3n2CCCN3CCc2ccc(OCC(=O)NCc3ccccc3)cc2)n(CCCC)c1=O

— ChEMBL document CHEMBL4257504, “Tricyclic xanthine derivatives containing a basic substituent: adenosine receptor affinity and drug-related properties” (Medchemcomm, 2018)
